A selection: hits, their analogues and other compounds. The true share with any hit is near 2.1%.
PAX8 inh HTS – inhibitors of PAX8 transcriptional activity in RMG-I cells; hit rate 1.2% among 360,000; inhibition, % at 12.6 µM; RMG-I TPO-luciferase reporter, SteadyGlo, 24 h;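 active means mean replicate inhibition at least 60% with every replicate also reaching 60%; inconclusive means only one of the two criteria is met; inactive means mean below 60% and not all replicates reaching 60%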;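 further: luciferase light reporting Pax8 driven TPO promoter activity; plate controls were median of neutral control wells for no effect and mitoxantrone controls for full effect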
Shn3 inh set2 – reduces Shn3 3'UTR luciferase signal in osteoblasts. Clone20 osteoblast Shn3 3'UTR firefly luciferase, 24 h. inhibition, % at 12.5 µM. hit rate 0.52% among 360,000;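 active means mean inhibition of at least 75% with every replicate also reaching 75%; inconclusive means mean inhibition at least 75% but some replicate below; inactive means mean inhibition below 75%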;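 further: 0% = median of neutral control wells and 100% = pilot-screen positive control compound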
aSyn 5UTR inh – 5' untranslated region of α-synuclein, MLPCN primary screen. alpha-synuclein 5'UTR reporter, inhibitor activity. inhibition, % (tested at 7.5 µM). hit rate 0.82% among 300,000. AID 1813; in the data active means inhibition above about 60%; inconclusive means no clear call, values can overlap the other calls;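 further: H4 neuroglioblastoma cells stably carrying SNCA 5'UTR luciferase fusion; 0% = DMSO wells and 100% = positive control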
FN deposition inh – fibronectin deposition inhibition. hit rate 0.086% among 350,000. AH1F fibroblasts, Alexa488-fibronectin deposition fluorescence, overnight. AID 743247. inhibition, % at 12.6 µM;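 active means mean inhibition across replicates of 30% or more, regardless of how many single replicates reach that level; inconclusive means mean under 30% yet at least half of replicates reach 30%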;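 further: positive control wells lacked labelled fibronectin entirely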
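test system = AH1F fibroblasts assembling fluorescent fibronectin matrix | quantity = 10000 AH1F cells per well | buffer or medium = DMEM plus 2% serum, read in PBS | doses = single dose, pinned | incubation = 1 h cell attachment, overnight exposure to compound and label | detection = fluorescence at 485 nm excitation, 525 nm emission | read-out basis = inhibition from reduced deposited-fibronectin fluorescence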
EBV LMP1 NFkB – inhibitors of Epstein-Barr LMP1-induced NF-kappaB reporter; hit rate 0.69% among 350,000; inhibition, % at 12.5 µM; LMP1-induced NF-kappaB luciferase reporter cells, luminescence; in the data active means inhibition above about 41%; inconclusive means no clear call, values can overlap the other calls;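 further: 0% = neutral control wells and 100% = reference inhibitor control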
EWS-Fli inh – inhibitors of EWS/Fli oncoprotein transcriptional activity; hit rate 0.67% among 350,000; A673 NR0B1-luciferase reporter, viability-normalised; inhibition, % at 12.6 µM;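 active means mean inhibition of at least 50% after viability correction, with every replicate also passing that limit; inconclusive means mean reaches 50% but only one of two replicates passes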;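 further: firefly luciferase signal divided by Alamar Blue viability fluorescence both relative to DMSO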
Active calls of the source: *; u = inconclusive; x = not tested or not shown.

SMILES	PAX8 inh HTS	Shn3 inh set2	aSyn 5UTR inh	FN deposition inh	EBV LMP1 NFkB	EWS-Fli inh
CN1C(=O)c2cc(NS(=O)(=O)CC(F)(F)F)ccc2OC[C@H]2O[C@@H](CC(=O)Nc3cccc(F)c3)CC[C@@H]21	3	x	x	-3	x	-1
CC(c1nccs1)N(C)C(=O)CCc1nnc(-c2ccc(-c3ccccc3)cc2)o1 (stereo unspecified)	-37	4	19	-2	14	-22
O=C(O)C1C2C=CC(C2)C1C(=O)NCCC1=CCCCC1 (stereo unspecified)	x	1	16	x	-14	x
Cc1ccc(S(=O)(=O)N2CCN(CC(=O)Nc3ccc(N4CCOCC4)cc3)CC2)cc1C	74*	5	13	6	-2	-98
Cc1ccc(C(=O)N2CCCCC2)cc1NC1=C(Cl)C(=O)N(Cc2ccccc2)C1=O	72*	28	x	2	-6	15
C[C@H](CO)N1C[C@H](C)[C@H](CN(C)S(=O)(=O)c2cn(C)cn2)Oc2c(NS(=O)(=O)c3ccccc3)cccc2C1=O	-6	x	x	x	x	-11
O=C(c1ccccc1F)N1CCCC(c2ccccc2)C1 (stereo unspecified)	67*	7	20	8	-1	8
C[C@H](CO)N1C[C@H](C)[C@@H](CN(C)C(=O)Nc2ccc(F)cc2)Oc2ccc(NC(=O)CCN3CCOCC3)cc2C1=O	-12	x	x	-5	x	-2
Cc1noc(C)c1S(=O)(=O)N(C)C[C@@H]1Oc2ccc(NC(=O)NC3CCCCC3)cc2CC(=O)N([C@@H](C)CO)C[C@H]1C	21	x	x	-9	x	-2
NC(Cc1ccc(Cl)cc1)c1csc(NC(=O)NCC2CCCCC2)n1 (stereo unspecified)	-9	84*	x	x	x	49
CO[C@@H](CN(C)C(=O)c1cnccn1)[C@@H](C)CN([C@H](C)CO)S(=O)(=O)c1ccc(C)cc1	x	x	x	-14	x	-5
N#CC1=C(N)Oc2ccc3ccccc3c2C1c1cccnc1 (stereo unspecified)	26	5	u	5	1	54*
Cc1ccc(S(=O)(=O)Nc2ccc3c(c2)CC(=O)N([C@H](C)CO)C[C@@H](C)[C@@H](CN(C)S(=O)(=O)c2cn(C)cn2)O3)cc1	-18	x	x	x	x	-3
O=C(CN1C(=O)C(c2ccccc2)Oc2cccnc21)NCc1ccccc1F (stereo unspecified)	2	-1	11	1	57*	-10
CN1/C(=C/c2cccc[n+]2C)Sc2ccccc21	30	73	16	-12	14	31
Cc1cccc(C)c1NC(=O)CN(C)C(=O)c1cc(S(=O)(=O)N(C)C)ccc1N1CCCC1	-23	87*	-11	1	3	0
Nc1nc(Cl)nc2c1ncn2[C@@H]1O[C@H](CO)[C@@H](O)[C@H]1O	70*	3	13	7	15	1
C=CCNc1nc(NCc2ccc(NC(C)=O)cc2)c2sc(-c3ccccc3)cc2n1	20	-9	x	x	x	29
Cc1ccc(S(=O)(=O)Nc2cccc(C(=O)NCc3cccnc3)c2)cc1F	31	7	-73	-10	-33	u
C=CCn1c(COc2ccc(Cl)cc2)nnc1SCC(=O)Nc1ccc(S(N)(=O)=O)cc1	64*	-5	18	2	-5	-7
CCC(=O)Nc1ccc2c(c1)OC[C@@H](C)N(CC1CCOCC1)C[C@@H](C)[C@H](OC)CN(C)C2=O	-4	x	x	-2	x	-2
COc1ccc(C2=C(CN(C)C)C(c3ccccc3)c3ccccc3O2)cc1 (stereo unspecified)	x	-1	28	x	78*	x
O=C1c2ccccc2C(=O)N1CCCCN(C(=O)c1cc([N+](=O)[O-])cc([N+](=O)[O-])c1)c1ccc(Cl)cc1	83*	9	34	2	2	-1
COc1ccccc1NC(=O)N1C[C@@H](O)COC[C@@H]2O[C@@H](CC(=O)NCc3ccccc3)CC[C@H]21	3	x	x	-4	x	1
Cc1ccc(C(=O)Nc2cccc(C(F)(F)F)c2)cc1NC(=O)c1ccno1	19	4	95*	8	46*	-4
SMILES	PAX8 inh HTS	Shn3 inh set2	aSyn 5UTR inh	FN deposition inh	EBV LMP1 NFkB	EWS-Fli inh
N#Cc1ccc(-c2csc(NNC(=O)c3ccccc3)n2)cc1	x	-7	7	x	14	x
N#Cc1ccc(NC(=O)Nc2ccc(Oc3ccc(NC(=O)Nc4ccc(C#N)cc4)cc3)cc2)cc1	73*	91*	74*	-11	15	19
C[C@H]1CN([C@@H](C)CO)C(=O)c2cc(NC(=O)NC3CCCCC3)ccc2O[C@@H]1CN(C)C(=O)Nc1ccc(C(F)(F)F)cc1	0	x	x	x	x	5
O=C(C1=C[C@H](c2ccccc2)C[C@H](OCCCCO)O1)N1CCN(Cc2ccccc2)CC1	13	-4	-20	-1	-1	15
O=C(Nc1ccccc1)N1CCCCN2[C@H](CO)[C@H](c3ccc(C#Cc4ccccc4)cc3)[C@H]2C1	109*	x	x	2	x	63*
CCNC(=O)Nc1ccc2c(c1)C(=O)N(C)[C@H]1CC[C@@H](CC(=O)NCC3CCCCC3)O[C@H]1CO2	8	x	x	-3	x	11
CCC(=O)Nc1ccc2c(c1)OC[C@H](C)N(CC1CCCCC1)C[C@H](C)[C@@H](OC)CN(C)C2=O	-3	x	x	-11	x	0
COc1ccc(-c2cc(C(F)(F)F)nc(S(C)(=O)=O)n2)cc1	x	95*	-103	x	7	x
COc1cc2c(cc1OC)-c1c(OC)c(OC)cc3ccnc(c13)C2=O	-8	-23	110*	11	3	10
C[C@@H]1CCCCO[C@H](CN(C)Cc2ccc(Cl)c(Cl)c2)[C@@H](C)CN([C@@H](C)CO)C(=O)c2cc(NS(=O)(=O)c3ccc(Cl)cc3)ccc2O1	80*	x	x	-9	x	1
COc1ccc(N(CC(=O)Nc2ccccc2C(=O)N2CCCC2)S(=O)(=O)c2ccccc2)cc1	0	15	11	5	63*	-5
O=S(=O)(c1ccc(F)cc1)N1CCCCN2[C@H](CO)[C@H](c3ccc(-c4ccccc4)cc3)[C@@H]2C1	34	x	x	x	x	2
O=C(c1ccc(F)cc1)N1CC(=O)N2[C@H](CO)[C@@H](c3ccc(-c4ccccc4)cc3)[C@H]2C1	19	x	x	x	x	-7
CCc1ccc(/C=N/NC(=O)c2ccccn2)cc1	-9	x	34	0	49*	11
CCC(=O)N1CC(=O)N2[C@@H](CO)[C@@H](c3ccc(C#Cc4cccc(OC)c4)cc3)[C@@H]2C1	29	x	x	x	x	5
C[C@@H]1CN([C@@H](C)CO)C(=O)c2cc(NC(=O)Nc3cccc4ccccc34)ccc2O[C@@H](C)CCCCO[C@H]1CN(C)Cc1ccc2c(c1)OCO2	7	x	x	x	x	77*

Source: PubChem BioAssay (Broad Institute)
